Measurements published in PMC4837691 (Molecular pharmaceutics, 2015).

Columns and labels:
[1] = system: liver hepatocytes (luciferase expression); assay: HD-stimulated / direct HD luciferase gene expression in liver; type: in vivo, mice; conditions: for fold increase of expression on substitution for the PEG-peptide five Lys shorter: 80 nmol PEG-peptide, 1 μg pGL3, HD-stimulation at 1 hour
Summary of the method: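 Triplicate mice received 1 μg pGL3 polyplex with 10, 40 or 80 nmol PEG-peptide in 100 μL HBM by tail vein. After 1 h circulation, 1.8 mL saline (per 20 g mouse) was given hydrodynamically over 5 s by tail vein. Liver bioluminescence was imaged 24 h later and analysed as log10 values. Controls: naked pGL3 with HD at 5 min, and direct HD of pGL3.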

serum DNAse = conditions: cited from earlier work
[2] = system: scavenger receptors (liver uptake of 125I-pGL3 polyplexes); assay: Inhibition of liver uptake of 125I-pGL3 polyplexes by excess PEG-peptide; type: in vivo; conditions: mice, PEG 5 kDa peptides dosed in excess (not shown)
liver = system: liver; set-up: species or system mice; conditions: mouse, in vivo

PEG30kDa-Cys-Trp-Lys20
fold increase of expression on substitution for the PEG-peptide five Lys shorter [1]: 5 fold

PEG5kDa-Cys-Trp-Lys18
resistance of polyplexes to metabolism by serum DNAse in vitro (serum DNAse): resisted metabolism by serum DNAse in vitro

PEG5kDa-Cys-Trp-Lys15
inhibition of polyplex uptake into the liver when dosed in excess [2]: failed to inhibit polyplex uptake into the liver

PEG30kDa-Cys-Trp-Lys25
maximal percent of polyplex dose taken up by liver (liver): ~30% | percent of polyplex dose taken up by liver (liver): approximately 16% | fold increase of expression on substitution for the PEG-peptide five Lys shorter [1]: 5 fold | fold increase of expression (over 10 nmol dose) ([1]; 1 μg pGL3 polyplex with 40 nmol PEG-peptide, HD-stimulation at 1 hour): 100 fold | further fold improvement of expression (over 40 nmol dose) ([1]; 1 μg pGL3 polyplex with 80 nmol PEG-peptide, HD-stimulation at 1 hour): 15 fold
